We go through five compounds from ChEMBL document CHEMBL1130199, “Differentiation between partial agonists and neutral 5-HT1B antagonists by chemical modulation of 3-[3-(N,N-dimethylamino)propyl]-4-hydroxy- N-[4-(pyridin-4-yl)phenyl]benzamide (GR-55562)” (J Med Chem, 1997).

For assay [1], the target named is T1, 5-hydroxytryptamine receptor 1A (Homo sapiens, UniProt P08908).
T1 sequence (P08908 whole entry): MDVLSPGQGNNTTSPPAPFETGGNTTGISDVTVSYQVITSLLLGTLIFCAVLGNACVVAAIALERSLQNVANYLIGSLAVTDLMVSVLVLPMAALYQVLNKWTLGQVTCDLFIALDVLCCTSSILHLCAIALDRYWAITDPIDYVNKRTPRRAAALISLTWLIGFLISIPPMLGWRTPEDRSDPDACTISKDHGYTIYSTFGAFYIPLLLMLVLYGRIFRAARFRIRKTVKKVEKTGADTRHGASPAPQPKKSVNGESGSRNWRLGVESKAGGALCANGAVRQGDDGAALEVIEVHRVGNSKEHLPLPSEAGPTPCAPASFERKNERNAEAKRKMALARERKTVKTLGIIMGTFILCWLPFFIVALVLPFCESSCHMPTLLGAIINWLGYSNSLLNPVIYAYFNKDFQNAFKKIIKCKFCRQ
In words: Binding affinity for 5-hydroxytryptamine 1A receptor in HeLa transfected cell type using [3H]8-OH-DPAT as radioligand. The essentials:
(§1)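 Radioligand binding on membranes from HeLa/HA7 cells (h5-HT1A), transfected Cos-7 cells (h5-HT1D) or C6-glia cells stably transfected with h5-HT1B. Values are mean or mean ± SD of 2–3 independent experiments, each in triplicate.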

Assay [2] has as its target T2, 5-hydroxytryptamine receptor 1B (Homo sapiens, UniProt P28222). The assay can be described thus: Binding affinity for 5-hydroxytryptamine 1B receptor in C6-glial transfected cell type using [3H]GR-125743 as radioligand. The gist of the method:
as §1

In assay [3] the target is 5-hydroxytryptamine receptor 1D (Homo sapiens, UniProt P28221). In words: Binding affinity for 5-hydroxytryptamine 1D receptor in Cos-7 transfected cell type using [3H]5-CT as radioligand. The essentials: as §1
Chain of 5-hydroxytryptamine receptor 1D (P28221 whole entry): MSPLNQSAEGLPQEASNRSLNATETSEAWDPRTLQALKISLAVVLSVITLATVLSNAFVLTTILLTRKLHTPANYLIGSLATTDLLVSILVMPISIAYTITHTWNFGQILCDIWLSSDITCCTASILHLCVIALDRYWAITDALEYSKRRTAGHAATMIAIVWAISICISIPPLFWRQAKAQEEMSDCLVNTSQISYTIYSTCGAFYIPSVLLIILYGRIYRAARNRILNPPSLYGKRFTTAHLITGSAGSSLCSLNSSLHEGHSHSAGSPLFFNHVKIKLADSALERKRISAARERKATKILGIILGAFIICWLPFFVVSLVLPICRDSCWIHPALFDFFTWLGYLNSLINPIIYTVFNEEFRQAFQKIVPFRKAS
The target of assay [4] is T2, 5-hydroxytryptamine receptor 1B. In words: Intrinsic activity for Antagonism of 5-hydroxytryptamine 1B receptor-mediated stimulation of [35S]GTP gamma S binding. The format is functional. The gist of the method:
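[35S]GTPγS binding to C6-glia/h5-HT1B membranes (20–120 μg protein) in 20 mM Hepes pH 7.4 with 30 μM GDP, 100 mM NaCl, 3 mM MgCl2 and 0.2 mM ascorbate. Compound was incubated 30 min at 25 °C, then 500 pM [35S]GTPγS was added for 30 min. Emax is given as % of the response to 10 μM 5-HT, and EC50 is relative to each compound's own maximum. Mean ± SD of 2–4 experiments, each in triplicate.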
Background: GTPγS is a poorly hydrolysed GTP analogue; its binding reports G protein activation.

Assay [5] is described as follows: Determined KB value of the compound. Type of assay: functional. The gist of the method:
(§2)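 Membranes of C6-glia cells stably expressing h5-HT1B were preincubated with zolmitriptan concentration series, with or without antagonist (1 μM or 10 μM), in 20 mM Hepes pH 7.4 containing 30 μM GDP, 100 mM NaCl, 3 mM MgCl2 and 0.2 mM ascorbic acid, 30 min at 25 °C. [35S]GTPγS (500 pM) was then added for 30 min. pA2 was derived from concentration ratios. Mean ± SD of 2–4 experiments, each in triplicate.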

Assay [6] is described as follows: Antagonism of the zolmitriptan-mediated response tested at 1 uM. The format is functional. The gist of the method:
as §2

Assay [7] addresses T2, 5-hydroxytryptamine receptor 1B. In words: Binding affinity for 5-hydroxytryptamine 1B receptor in C6-glial transfected cell type using [3H]5-CT as radioligand. The gist of the method:
as §1

Assay [8] can be described thus: Antagonism of the zolmitriptan-mediated response tested at 10 uM. The format is functional. The essentials:
as §2

Each structure is given as a SMILES string.

T2 sequence (P28222 whole entry): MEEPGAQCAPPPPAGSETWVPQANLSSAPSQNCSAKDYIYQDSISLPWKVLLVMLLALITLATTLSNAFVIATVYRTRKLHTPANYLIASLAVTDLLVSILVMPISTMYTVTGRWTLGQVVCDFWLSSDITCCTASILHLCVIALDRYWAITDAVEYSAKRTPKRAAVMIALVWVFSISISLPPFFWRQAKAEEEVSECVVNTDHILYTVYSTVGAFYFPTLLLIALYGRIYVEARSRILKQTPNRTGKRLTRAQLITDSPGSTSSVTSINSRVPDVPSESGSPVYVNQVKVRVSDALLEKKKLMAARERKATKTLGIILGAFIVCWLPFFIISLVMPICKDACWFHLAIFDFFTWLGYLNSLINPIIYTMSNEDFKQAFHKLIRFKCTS

Turning to `COc1ccc(C(=O)Nc2ccc(-c3ccncc3)cc2)cc1C=CCN(C)C`, the inhibitory constant (Ki) (in general, a dissociation constant, usually derived from enzyme kinetics or from competition with a known ligand) in assay [1] was found to be 633 nM; in assay [2], 6.1 nM; in assay [3], 169 nM; in assay [7], 19 nM. In assay [4], this compound returned an Activity of 2.3. In addition, in assay [5], the Kb is 19.4 nM. Besides, a half-maximal response in assay [6] (EC50) required 3300 nM.

Regarding `COc1ccc(C(=O)Nc2ccc(-c3ccncc3)cc2)cc1/C=C/CN(C)C`, the Ki is > 1000 nM in assay [1], 18.8 nM in assay [2], 560 nM in assay [3] and 13.6 nM in assay [7]. The compound also registered an Activity in assay [4] of 23. In addition, a half-maximal response in assay [8] (EC50) required 4300 nM.

For `COc1ccc(C(=O)Nc2ccc(-c3ccncc3)cc2)cc1CCCN(C)C`, the Ki in assay [1] was > 1000 nM; in assay [2], 15.4 nM; in assay [3] it was 540 nM; in assay [7], 70.1 nM. Moreover, in assay [4], the Activity was found to be 4. For the same compound, the Kb in assay [5] was found to be 22.7 nM. For the same compound, the EC50 (usually the concentration needed to bring the measured effect to its halfway point) in assay [6] was determined as 2850 nM.

With `COc1ccc(C(=O)Nc2ccc(-c3ccncc3)cc2)cc1C#CCN(C)C`, the inhibitory constant (Ki) in assay [1] was > 1000 nM; in assay [2] it was 22.3 nM; in assay [3] it was 1200 nM; in assay [7], 16.2 nM. In assay [4], this compound gave an Activity of 32.3. In assay [8], this compound gave an EC50 of 837 nM.

For the compound `CN(C)CCCc1cc(C(=O)Nc2ccc(-c3ccncc3)cc2)ccc1O` [GR-55562], the Ki is 842 nM in assay [1], 14 nM in assay [2], 700 nM in assay [3] and 12.1 nM in assay [7]. The Activity in assay [4] is -3.7. The Kb in assay [5] is 21.3 nM. The same compound registered an EC50 in assay [6] of 3000 nM.
